Laboratory results published in ChEMBL document CHEMBL1800048, “Gambogic acid, a natural product inhibitor of Hsp90” (J Nat Prod, 2011).
Calls of active or inactive are those of the source. The rule behind the calls is not given here.

Key:
[1] = Effect on [35S]His-tagged HRI stability in heme-deficient reticulocyte lysate assessed as loss of [35S]His-tagged HRI at 80 uM after 45 mins by SDS-PAGE and autoradiography
How it was run: (§1)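 Wild-type [35S]His-tagged HRI made by coupled transcription-translation in reticulocyte lysate with [35S]methionine. Compound or DMSO (4% v/v) added after 20 min, then 10 min more. Sample diluted into 7 volumes of heme-deficient lysate (hemin 20 µM as reference) holding the same compound level, 45 min. HRI pulled down on NTA-Ni resin, 1 h on ice. SDS-PAGE and autoradiography; mobility shift and band densitometry as % of minus-heme control.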

[2] = Inhibition of Hsp90-mediated [35S]His-tagged HRI maturation in heme-deficient reticulocyte lysate at 80 uM after 45 mins by SDS-PAGE and autoradiography; how it was run: as §1
[3] = target: T1, Hsp90 co-chaperone Cdc37 (Homo sapiens) (UniProt Q16543); test: Inhibition of Cdc37 interaction with heme-regulated [35S]His-tagged eIF2alpha K199R mutant kinase in reticulocyte lysate assessed as coadsorbed Cdc37 at 80 uM after 40 mins by SDS-PAGE and Western blot analysis
T1 sequence (whole entry): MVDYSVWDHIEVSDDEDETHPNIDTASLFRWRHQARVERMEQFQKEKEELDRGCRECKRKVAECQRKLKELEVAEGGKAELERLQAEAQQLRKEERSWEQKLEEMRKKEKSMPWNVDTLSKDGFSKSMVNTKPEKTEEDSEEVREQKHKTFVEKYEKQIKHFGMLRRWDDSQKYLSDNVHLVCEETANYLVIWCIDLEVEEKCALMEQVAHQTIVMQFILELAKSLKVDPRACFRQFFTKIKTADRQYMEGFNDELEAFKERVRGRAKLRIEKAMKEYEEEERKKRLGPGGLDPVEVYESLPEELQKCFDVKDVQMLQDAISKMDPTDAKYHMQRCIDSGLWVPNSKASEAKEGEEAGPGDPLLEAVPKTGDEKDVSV
How it was run: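 His-tagged kinase-dead HRI K199R made by TnT in reticulocyte lysate with [35S]methionine. After 10 min of synthesis, compound or DMSO (4% v/v) added, then 40 min more. Immunoadsorbed with anti-His-tag antibody on anti-mouse-IgG agarose. Washed four times in 10 mM PIPES pH 7.2, 100 mM NaCl. Co-adsorbed Hsp90, Hsp70 and Cdc37 read by SDS-PAGE and Western blot; plasmid-free lysate as nonspecific control.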

[4] = Inhibition of Hsp90-mediated [35S]His-tagged HRI maturation in heme-deficient reticulocyte lysate at 4 mM after 45 mins by SDS-PAGE and autoradiography; how it was run: as §1
[5] = Effect on [35S]His-tagged HRI stability in heme-deficient reticulocyte lysate assessed as loss of [35S]His-tagged HRI at 4 mM after 45 mins by SDS-PAGE and autoradiography; how it was run: as §1
[6] = Effect on [35S]His-tagged HRI stability in heme-deficient reticulocyte lysate assessed as loss of [35S]His-tagged HRI at 400 uM after 45 mins by SDS-PAGE and autoradiography
[7] = Inhibition of Hsp90-mediated [35S]His-tagged HRI maturation in heme-deficient reticulocyte lysate at 400 uM after 45 mins by SDS-PAGE and autoradiography
How it was run: (§2)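 [35S]His-tagged wild-type HRI was made by transcription-translation in reticulocyte lysate. Compound or 4% v/v DMSO was added at 20 min, followed by 10 min more. Samples were diluted into 7 volumes of heme-deficient lysate holding the same compound concentration; hemin-supplemented (20 µM) lysate was the reference. After 45 min, HRI was captured on Ni-NTA on ice for 1 h. Maturation was scored by mobility shift on SDS-PAGE and autoradiography.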

[8] = Inhibition of Hsp90-dependent refolding of luciferase in reticulocyte lysate by microplate reader
[9] = target: T1, Hsp90 co-chaperone Cdc37 (Homo sapiens); conditions: 100 uM
[10] = Effect on [35S]His-tagged HRI stability in heme-deficient reticulocyte lysate assessed as loss of [35S]His-tagged HRI at 100 uM after 45 mins by SDS-PAGE and autoradiography
[11] = Inhibition of Hsp90-mediated [35S]His-tagged HRI maturation in heme-deficient reticulocyte lysate at 100 uM after 45 mins by SDS-PAGE and autoradiography; how it was run: as §2
[12] = Inhibition of Hsp90-mediated [35S]His-tagged HRI maturation in heme-deficient reticulocyte lysate at 50 uM after 45 mins by SDS-PAGE and autoradiography; how it was run: as §2
HeLa = test: Antiproliferative activity against human HeLa cells assessed as inhibition of cell growth after 72 hrs by cell titer 96 assay; format: functional
How it was run: (§3)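 Cells seeded at 2000/well and left to attach overnight. HeLa was grown in MEM with non-essential amino acids, 2 mM glutamine and 10% FBS. SkBr3 was grown in DMEM/F12 (1:1) with penicillin/streptomycin and 10% FBS. Varying compound concentrations or 1% DMSO vehicle were added for 72 h at 37 °C. Tetrazolium reagent was added for 1 h, then A490 read; viability expressed as % of DMSO wells.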

Heat shock protein HSP90 [13] = target: T2, Heat shock protein HSP90 (Homo sapiens, UniProt P07900+P08238); test: Inhibition of Hsp90 in human SKBR3 cells assessed as induction of Hsp70 expression after 36 hrs by Western blot analysis; format: cell-based; conditions: SK-BR-3
How it was run: (§4)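 Cells (1×10^6 per dish) were attached overnight, then exposed to the compound for 36 h. […] Extracts (10 µg protein) were Western blotted for Her2, Akt, Raf-1, Hsp90 and Hsp70, with actin as loading control.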

Heat shock protein HSP90 [14] = target: T2, Heat shock protein HSP90; test: Binding affinity to human full length Hsp90 expressed in insect Sf9 cells by SPR analysis
How it was run: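 Full-length human Hsp90β from baculovirus-infected Sf9 cells was amine-coupled by EDC/NHS to a carboxyl SPR chip (about 2000 RU). Compound at 1.0–50 µM was injected in 10 mM PIPES pH 7.4, 300 mM NaCl, 2% DMSO at 15 µL/min, 25 °C. Measured in triplicate; ka, kd and KD were derived from curve fits.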

Heat shock protein HSP90 [15] = target: T2, Heat shock protein HSP90; test: Inhibition of Hsp90 in human MCF7 cells assessed as Akt degradation after 36 hrs by Western blot analysis; format: cell-based; how it was run: as §4
Heat shock protein HSP90 [16] = target: T2, Heat shock protein HSP90; test: Inhibition of Hsp90 in human MCF7 cells assessed as induction of Hsp70 expression after 36 hrs by Western blot analysis; format: cell-based; how it was run: as §4
Heat shock protein HSP90 [17] = target: T2, Heat shock protein HSP90; test: Inhibition of Hsp90 in human MCF7 cells assessed as Raf degradation after 36 hrs by Western blot analysis; format: cell-based; how it was run: as §4
Heat shock protein HSP90 [18] = target: T2, Heat shock protein HSP90; test: Inhibition of Hsp90 in human HeLa cells assessed as Raf degradation at 0.01 to 20 uM after 36 hrs by Western blot analysis; format: cell-based; how it was run: as §4
Heat shock protein HSP90 [19] = target: T2, Heat shock protein HSP90; test: Inhibition of Hsp90 in human HeLa cells assessed as Akt degradation at 0.01 to 20 uM by Western blot analysis; format: cell-based; how it was run: as §4
Heat shock protein HSP90 [20] = target: T2, Heat shock protein HSP90; test: Binding affinity to human Hsp90 N-terminal domain (1 to 241) expressed in Escherichia coli DE-3 Star cells by SPR analysis
[21] = Effect on [35S]His-tagged HRI stability in heme-deficient reticulocyte lysate assessed as loss of [35S]His-tagged HRI at 50 uM after 45 mins by SDS-PAGE and autoradiography
[22] = target: T1, Hsp90 co-chaperone Cdc37 (Homo sapiens); conditions: 50 uM
Heat shock protein HSP90 [23] = target: T2, Heat shock protein HSP90; test: Inhibition of Hsp90 in human SKBR3 cells assessed as Akt degradation after 36 hrs by Western blot analysis; format: cell-based; conditions: SK-BR-3; how it was run: as §4
Heat shock protein HSP90 [24] = target: T2, Heat shock protein HSP90; test: Binding affinity to human Hsp90 N-terminal domain (1 to 241) expressed in Escherichia coli DE-3 Star cells by SPR analysis in presence of 20 uM geldanamycin
Heat shock protein HSP90 [25] = target: T2, Heat shock protein HSP90; test: Inhibition of Hsp90 in human SKBR3 cells assessed as induction of Hsp90 expression after 36 hrs by Western blot analysis; format: cell-based; conditions: SK-BR-3; how it was run: as §4
Heat shock protein HSP90 [26] = target: T2, Heat shock protein HSP90; test: Inhibition of Hsp90 in human SKBR3 cells assessed as Her2 degradation after 36 hrs by Western blot analysis; format: cell-based; conditions: SK-BR-3
How it was run: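 SkBr3 cells (1×10^6 per dish) were attached overnight, then exposed to the compound for 36 h. […] Her2 was Western blotted from 1 µg extract protein, with actin as loading control.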

Heat shock protein HSP90 [27] = target: T2, Heat shock protein HSP90; test: Binding affinity to human Hsp90 C-terminal domain (531 to 732) expressed in Escherichia coli DE-3cstar cells by SPR analysis
How it was run: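 Hsp90 N-terminal (aa 1–241) or C-terminal (aa 531–732) domain was expressed in E. coli, Ni-NTA purified, His-tag TEV-cleaved, then gel-filtered and biotinylated for SPR. Analyte was injected in 10 mM PIPES pH 7.4, 300 mM NaCl, 2% DMSO at 15 µL/min, 25 °C. […] Triplicates; ka, kd and KD were derived from fits.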

Heat shock protein HSP90 [28] = target: T2, Heat shock protein HSP90; test: Inhibition of Hsp90 in human MCF7 cells assessed as induction of Hsp90 expression after 36 hrs by Western blot analysis; format: cell-based; how it was run: as §4
SK-BR-3 = test: Antiproliferative activity against human SKBR3 cells assessed as inhibition of cell growth after 72 hrs by cell titer 96 assay; format: functional; conditions: SK-BR-3, 72 h; how it was run: as §3
Heat shock protein HSP90 [29] = target: T2, Heat shock protein HSP90; test: Inhibition of Hsp90 in human MCF7 cells assessed as Her2 degradation after 36 hrs by Western blot analysis; format: cell-based; how it was run: as §4
Heat shock protein HSP90 [30] = target: T2, Heat shock protein HSP90; test: Inhibition of Hsp90 in human HeLa cells assessed as Her2 degradation at 0.01 to 20 uM after 36 hrs by Western blot analysis; format: cell-based; how it was run: as §4
Heat shock protein HSP90 [31] = target: T2, Heat shock protein HSP90; test: Inhibition of Hsp90 in human SKBR3 cells assessed as Raf degradation after 36 hrs by Western blot analysis; format: cell-based; conditions: SK-BR-3; how it was run: as §4
[32] = Inhibition of Hsp90-mediated [35S]His-tagged HRI maturation in heme-deficient reticulocyte lysate at 20 mM after 45 mins by SDS-PAGE and autoradiography; how it was run: as §1
[33] = Effect on [35S]His-tagged HRI stability in heme-deficient reticulocyte lysate assessed as loss of [35S]His-tagged HRI at 20 mM after 45 mins by SDS-PAGE and autoradiography; how it was run: as §1
[34] = target: Hsp90 co-chaperone Cdc37 (Homo sapiens) (UniProt Q16543); conditions: 20 mM

COC1=C2C[C@@H](C)C[C@H](OC)[C@H](O)[C@@H](C)/C=C(\C)[C@H](OC(N)=O)[C@@H](OC)/C=C\C=C(/C)C(=O)NC(=CC1=O)C2=O
Activity [1]: 0% | inhibition [2]: Active | Activity [3]: Active

CO[C@@H]1[C@@H](OC(N)=O)[C@@H](O)[C@H](Oc2ccc3c(O)c(NC(=O)c4ccc(O)c(CC=C(C)C)c4)c(=O)oc3c2C)OC1(C)C
inhibition [4]: Active | Activity [5]: 90%

CO[C@H]1[C@H](OC(=O)c2ccc(C)[nH]2)[C@H](O)[C@@H](Oc2ccc3c(O)c(NC(=O)c4c[nH]c(C(=O)Nc5c(O)c6ccc(O[C@H]7OC(C)(C)[C@@H](OC)[C@H](OC(=O)c8ccc(C)[nH]8)[C@@H]7O)c(C)c6oc5=O)c4C)c(=O)oc3c2C)OC1(C)C
Activity [6]: 80% | inhibition [7]: Active

CC1=C(O)C(=O)C=C2C1=CC=C1[C@@]2(C)CC[C@@]2(C)[C@@H]3C[C@](C)(C(=O)O)CC[C@]3(C)CC[C@]12C [CELASTROL]
IC50 [8]: 20 µM | Activity [9]: inactive | Activity [10]: 40% | inhibition [11]: Active

CC(C)=CCC[C@]1(C)C=Cc2c(O)c3c(c(CC=C(C)C)c2O1)O[C@]12C(=C[C@@H]4C[C@H]1C(C)(C)O[C@@]2(C/C=C(/C)C(=O)O)C4=O)C3=O [GAMBOGIC ACID]
inhibition [12]: inactive | GI50 (HeLa): 1.5 µM | inhibition (Heat shock protein HSP90 [13]): Dose-dependent effect | Kd (Heat shock protein HSP90 [14]): 9.8 µM | IC50 [8]: 2 µM | inhibition (Heat shock protein HSP90 [15]): Dose-dependent effect | inhibition (Heat shock protein HSP90 [16]): Dose-dependent effect | inhibition (Heat shock protein HSP90 [17]): Dose-dependent effect | inhibition (Heat shock protein HSP90 [18]): Active | inhibition (Heat shock protein HSP90 [19]): Active | Kd (Heat shock protein HSP90 [20]): 7.6 µM | Activity [21]: 10% | Activity [22]: inactive | inhibition (Heat shock protein HSP90 [23]): Dose-dependent effect | Kd (Heat shock protein HSP90 [24]): 7 µM | inhibition (Heat shock protein HSP90 [25]): Dose-dependent effect | inhibition (Heat shock protein HSP90 [26]): Dose-dependent effect | Activity (Heat shock protein HSP90 [27]): inactive | inhibition (Heat shock protein HSP90 [28]): Dose-dependent effect | GI50 (SK-BR-3): 0.8 µM | inhibition (Heat shock protein HSP90 [29]): Dose-dependent effect | inhibition (Heat shock protein HSP90 [30]): Active | inhibition (Heat shock protein HSP90 [31]): Dose-dependent effect

SODIUM MOLYBDATE
inhibition [32]: Active | Activity [33]: 10% | Activity [34]: Active
